From ChEMBL document CHEMBL1138232, “Optimization of naphthalimide-imidazoacridone with potent antitumor activity leading to clinical candidate (HKH40A, RTA 502)” (J Med Chem, 2007)

Experiments:
[1] = test system: HT-29; assay: Growth inhibition of human HT29 cells after 5 days by MTT assay; type: functional; details: HT-29, 120 h; for CC50: read-out: LC50 (the source's name)
In short: (§1)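 MTT assay after 5 day continuous exposure. GI50, TGI and LC50 calculated from the MTT data. Means ± SD of at least three independent experiments; coefficients of variation 10-20%. Compounds used as tri(methanesulfonate) salts.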

[2] = Growth inhibition of human Hep3B cells after 5 days by MTT assay; type: functional, Hep 3B2; details: 120 h; for CC50: read-out: LC50 (the source's name); in short: as §1
[3] = test system: HCT-116; assay: Growth inhibition of human HCT116 cells after 5 days by MTT assay; type: functional; details: HCT-116, 120 h; in short: as §1
[4] = test system: HCT-116; assay: Antitumor activity against human HCT116 cells expressing wild type p53; type: functional; details: read-out: LC50 (the source's name)
In short: (§2)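 Compounds tested as tri(methanesulfonate) salts, soluble in water and dilute buffers. Human tumour cells carrying wild-type or mutated p53 were exposed for 5 days, and viability was read by MTT assay. GI50, TGI and LC50 were calculated from the MTT data. Values are means ± SD of at least three independent experiments, with coefficients of variation of 10–20%.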

[5] = test system: HCT-116; assay: Cell cycle arrest in HCT116 cells assessed as accumulation at G1 phase at 50 nM after 72 hrs; type: functional, Homo sapiens
In short: (§3)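 HCT116 cells exposed to 50 nM drug for 72 h, then cell-cycle distribution analysed. Sub-G1, G1, S and G2/M fractions reported as percent of cells, with untreated control cells for comparison.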

[6] = test system: ASPC1; assay: Antitumor activity against p53 null human ASPC1 cells; type: functional, cell-based
[7] = test system: COLO 205; assay: Antitumor activity against human Colo205 cells expressing mutated p53; type: functional, cell-based; in short: as §2
[8] = test system: HCT-116; assay: Cell cycle arrest in HCT116 cells assessed as accumulation at Sub G1 phase at 50 nM after 72 hrs; type: functional, Homo sapiens; in short: as §3
[9] = test system: PC-3; assay: Antitumor activity against PC3 cells expressing mutated p53; type: functional, cell-based; details: Homo sapiens; in short: as §2
[10] = test system: HCT-116; assay: Cell cycle arrest in HCT116 cells assessed as accumulation at S phase at 50 nM after 72 hrs; type: functional, Homo sapiens; in short: as §3
[11] = test system: HCT-116; assay: Cell cycle arrest in HCT116 cells assessed as accumulation at G2/M phase at 50 nM after 72 hrs; type: functional, Homo sapiens; in short: as §3
[12] = Antitumor activity against human 10.05 cells expressing mutated p53; type: functional, cell-based; in short: as §2
[13] = test system: HT-29; assay: Antitumor activity against HT29 cells expressing mutated p53; type: functional, cell-based; details: Homo sapiens; in short: as §2
[14] = test system: RKO; assay: Antitumor activity against human RKO cells expressing wild type p53; type: functional; details: read-out: LC50 (the source's name); in short: as §2
[15] = test system: MIA PaCa-2; assay: Inhibition of tumor growth in PaCa2 cells xenografted nu/nu mouse at 80 mg/kg; type: functional, Homo sapiens; details: read-out: TGI
In short: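 PaCa-2 tumour fragments implanted on the flank of nu/nu mice, 10 per group. Intraperitoneal treatment, Q3Dx4, started 12 days post-inoculation at 80 mm3 tumour volume. Tumour growth inhibition measured.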

| SMILES | GI50 [1] | CC50 [1] | GI50 [2] | CC50 [2] | GI50 [3] | LC50 [3] | also measured |
| --- | --- | --- | --- | --- | --- | --- | --- |
| O=C1c2cccc3cccc(c23)C(=O)N1CCCN1CCN(CCCNc2ccc3ncn4c5ccccc5c(=O)c2c34)CC1 | 11 nM | 1000 nM | 22 nM | 1000 nM | 15 nM | 1000 nM | – |
| COc1ccc2c(c1)c(=O)c1c(NCCCN3CCN(CCCN4C(=O)c5cccc6cccc(c56)C4=O)CC3)ccc3ncn2c31 | 3 nM | 1000 nM | 3.5 nM | 330 nM | 3.5 nM | 70 nM | – |
| Nc1cc2c3c(cccc3c1)C(=O)N(CCCN1CCN(CCCNc3ccc4ncn5c6ccc(F)cc6c(=O)c3c45)CC1)C2=O | 8 nM | 750 nM | – | – | 2.2 nM | 80 nM | – |
| O=C1c2cccc3cc([N+](=O)[O-])cc(c23)C(=O)N1CCCN1CCN(CCCNc2ccc3ncn4c5ccccc5c(=O)c2c34)CC1 | 2 nM | 550 nM | 4 nM | 380 nM | 1 nM | 40 nM | CC50 [4]: 40 nM; Activity [5]: 37.9%; IC50 [6]: 350 nM; IC50 [7]: 500 nM; Activity [8]: 15.5%; IC50 [9]: > 1000 nM; Activity [10]: 1.3%; Activity [11]: 45%; IC50 [12]: 300 nM; IC50 [13]: 550 nM; CC50 [14]: 40 nM |
| O=C1c2cccc3cc([N+](=O)[O-])cc(c23)C(=O)N1CCCN1CCN(CCCNc2ccc3ncn4c5ccc(F)cc5c(=O)c2c34)CC1 | 2 nM | 600 nM | 4 nM | 400 nM | 1 nM | 40 nM | – |
| Cc1ccc2c(c1)c(=O)c1c(NCCCN3CCN(CCCN4C(=O)c5cccc6cc([N+](=O)[O-])cc(c56)C4=O)CC3)ccc3ncn2c31 | – | – | – | – | 3.5 nM | 30 nM | – |
| Cc1cccc2c1c(=O)c1c(NCCCN3CCN(CCCN4C(=O)c5cccc6cc([N+](=O)[O-])cc(c56)C4=O)CC3)ccc3ncn2c31 | – | – | – | – | 3 nM | 30 nM | – |
| O=C1c2cccc3c([N+](=O)[O-])ccc(c23)C(=O)N1CCCN1CCN(CCCNc2ccc3ncn4c5ccccc5c(=O)c2c34)CC1 | 15 nM | 1000 nM | 18 nM | 1000 nM | 5.5 nM | > 1000 nM | – |
| COc1ccc2c(c1)c(=O)c1c(NCCCN3CCN(CCCN4C(=O)c5cccc6c([N+](=O)[O-])ccc(c56)C4=O)CC3)ccc3ncn2c31 | 4 nM | 1000 nM | 5 nM | 800 nM | 3 nM | 350 nM | – |
| Nc1ccn([C@@H]2O[C@H](CO)[C@@H](O)C2(F)F)c(=O)n1 [GEMCITABINE] | – | – | – | – | – | – | inhibition in vivo at 80 mg/kg [15]: 85.3% |
